For 16 compounds, Activity results are on record in ChEMBL document CHEMBL1759958, “Disassembly of preformed amyloid beta fibrils by small organofluorine molecules” (Bioorg Med Chem Lett, 2011).

Activity calls are given as the source filed them. The rule behind the calls is not given here.

Assay [1] is described as follows: Induction of disassembly of preformed amyloid beta (1 to 40) fibrils assessed as disaggregated fibrils at 10:1 compound to amyloid beta ratio by atomic force microscopy. Conditions: TDE = time-dependent effect. The gist of the method: (§1)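 Synthetic Aβ1-40 dissolved in 100 mM NaOH, diluted to 100 μM in 10 mM HEPES (100 mM NaCl, 0.02% NaN3, pH 7.4), grown at 37°C with shaking (77 rpm) until ThT saturation. Compound added from 0.15 M DMSO stock at 10:1 molar ratio, vortexed 30 s, re-incubated 37°C shaking. Aliquots of 2-5 μL spotted on fresh mica for 30-60 s, water-rinsed, air-dried. Imaged by non-contact AFM.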

A short description of assay [2]: Induction of disassembly of preformed amyloid beta (1 to 40) fibrils assessed as disaggregated fibrils at 10:1 compound to amyloid beta ratio for 1 day by atomic force microscopy. The gist of the method: as §1
Assay [3] is described as follows: Induction of disassembly of preformed amyloid beta (1 to 40) fibrils assessed as disaggregated fibrils at 10:1 compound to amyloid beta ratio for 4 days by fourier-transform infrared spectroscopy. The gist of the method:
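Preformed Aβ1-40 fibrils (100 μM, HEPES pH 7.4, grown at 37°C with 77 rpm shaking to THT saturation) were exposed to compound added from DMSO stock and re-incubated at 37°C with shaking. For FTIR, 20 μl aliquots were lyophilized and mixed with 0.2 g solid KBr.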

Assay [4] in a line: Induction of disassembly of preformed amyloid beta (1 to 40) fibrils assessed as decrease in fibril amount at 10:1 compound to amyloid beta ratio by thioflavin T fluorescence method. The gist of the method: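 Aβ1-40 fibrils were grown at 100 μM final in 10 mM HEPES/100 mM NaCl, pH 7.4, at 37°C with 77 rpm shaking until THT saturation. Compound was added from 0.15 M DMSO stock, vortexed and re-incubated under the same conditions, then sampled periodically into 5 μM ThT (glycine-NaOH, pH 8.5). Read at ex 430/em 484 nm, ThT background subtracted, normalized to Aβ-only control; 3–4 parallel runs, mean ± SD.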

Assay [5] in a line: Induction of disassembly of preformed amyloid beta (1 to 40) fibrils assessed as disaggregated fibrils at 10:1 compound to amyloid beta ratio for 4 days by atomic force microscopy. Put shortly:
as §1

The nature of assay [6]: Induction of disassembly of preformed amyloid beta (1 to 40) fibrils assessed as disaggregated fibrils at 10:1 compound to amyloid beta ratio for 6 days by atomic force microscopy. The gist of the method:
as §1

As for `CCOC(=O)[C@](O)(c1c[nH]c2ccc(I)cc12)C(F)(F)F`, in assay [1], the Activity entry is “tde”. The result in assay [2], in assay [3], in assay [4], in assay [5] and in assay [6] was Active.
Consider `COc1ccc2[nH]cc(CCNC(C)=O)c2c1`, for which the result in assay [3] and in assay [4] was Active.
In the case of `CCOC(=O)C(O)(c1c[nH]c2ccccc12)C(F)(F)F` (racemic), the result in assay [4] was Active.
Take `CCOC(=O)[C@](O)(c1c[nH]c2ccc(Br)cc12)C(F)(F)F`: the outcome in assay [3] and in assay [4] was Active.
On to `CCOC(=O)[C@](O)(c1c[nH]c2ccc(Cl)cc12)C(F)(F)F`, for which the result in assay [3] and in assay [4] was Active.
Turning to `CCOC(=O)C(O)(c1c(C)n(C)c2ccccc12)C(F)(F)F` (racemic), the result in assay [4] was Active.
As for `CCOC(=O)C(O)(c1c(C)[nH]c2ccc(C(=O)OC)cc12)C(F)(F)F` (racemic), the result in assay [3] and in assay [4] was Active.
Take `CCOC(=O)C(O)(c1c[nH]c2ccc(Br)cc12)C(F)(F)F` (racemic): the outcome in assay [3] and in assay [4] was Active.
On to `CCOC(=O)[C@@](O)(c1c[nH]c2ccc(Br)cc12)C(F)(F)F`, for which the outcome in assay [3] and in assay [4] was Active.
Turning to `CCOC(=O)[C@@](O)(c1c[nH]c2ccc(Cl)cc12)C(F)(F)F`, the outcome in assay [3], in assay [4] and in assay [5] was Active.
Take `CCOC(=O)C(O)(c1c[nH]c2ccc(C)cc12)C(F)(F)F` (racemic): in assay [4], the result was Active.
In the case of `CCOC(=O)C(O)(c1c(C)[nH]c2ccc(C)cc12)C(F)(F)F` (racemic), in assay [4], the result was Active.
Turning to `CCOC(=O)[C@@](O)(c1c[nH]c2ccc(I)cc12)C(F)(F)F`, the outcome in assay [3], in assay [4] and in assay [5] was Active.
On to `CCOC(=O)C(O)(c1c[nH]c2ccc(Cl)cc12)C(F)(F)F` (racemic), for which the outcome in assay [3] and in assay [4] was Active.
In the case of `CCOC(=O)C(O)(c1c(C)[nH]c2ccc(OC)cc12)C(F)(F)F` (racemic), the result in assay [4] was Active.
The same measure, in the same setting: the entry for `CCOC(=O)C(O)(c1c[nH]c2ccc(I)cc12)C(F)(F)F` (racemic) is “Active”.
